The source of these data is ChEMBL document CHEMBL4325864, “Discovery of new potent protein arginine methyltransferase 5 (PRMT5) inhibitors by assembly of key pharmacophores from known inhibitors” (Bioorg Med Chem Lett, 2018).

The target of one assay is PRMT5/MEP50 complex (Homo sapiens, UniProt O14744). The experiment in a line: Inhibition of recombinant human N-terminal FLAG-tagged PRMT5 (2 to end residues) /human N-terminal His-tagged MEP50 (2 to end residues) expressed in HEK293F cells pretreated for 15 mins followed by substrate and [3H]-SAM addition measured after 60 mins by scintillation proximity assay. It is filed as cell-based. The essentials:
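PRMT5 enzymatic inhibition measured by radiometric scintillation proximity assay; IC50 determined.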
On the technique in general: Scintillation proximity formats need no separation of bound from free tracer.

Assay [1] concerns the target Protein arginine N-methyltransferase 5 (Homo sapiens, UniProt O14744). The assay can be described thus: Inhibition of full-length N-terminal FLAG-tagged PRMT5 (unknown origin) (1 to 637 residues) expressed in baculovirus infected Sf9 insect cells using histone H4 as peptide after 5 hrs in presence of [H3]AdoMet by scintillation proximity assay.

PRMT5/MEP50 complex, sequence (O14744 whole entry): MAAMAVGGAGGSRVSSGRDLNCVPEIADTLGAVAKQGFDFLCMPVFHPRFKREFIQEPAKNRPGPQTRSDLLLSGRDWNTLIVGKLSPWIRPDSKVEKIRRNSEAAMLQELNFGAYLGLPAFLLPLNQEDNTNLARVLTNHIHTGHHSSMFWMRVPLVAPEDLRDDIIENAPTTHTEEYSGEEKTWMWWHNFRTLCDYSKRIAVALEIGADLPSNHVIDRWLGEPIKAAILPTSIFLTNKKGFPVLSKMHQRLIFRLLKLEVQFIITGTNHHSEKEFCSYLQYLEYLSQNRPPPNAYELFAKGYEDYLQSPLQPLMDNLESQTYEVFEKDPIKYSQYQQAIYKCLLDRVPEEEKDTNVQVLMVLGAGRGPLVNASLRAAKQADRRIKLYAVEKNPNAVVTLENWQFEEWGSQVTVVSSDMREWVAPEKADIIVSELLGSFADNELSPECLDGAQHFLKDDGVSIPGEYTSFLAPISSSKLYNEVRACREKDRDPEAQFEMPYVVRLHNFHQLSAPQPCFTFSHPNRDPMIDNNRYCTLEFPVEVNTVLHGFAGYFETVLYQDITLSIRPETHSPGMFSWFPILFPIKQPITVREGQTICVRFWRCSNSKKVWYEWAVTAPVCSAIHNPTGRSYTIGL
PRMT5/MEP50 complex, sequence (Q9BQA1 whole entry, further chain): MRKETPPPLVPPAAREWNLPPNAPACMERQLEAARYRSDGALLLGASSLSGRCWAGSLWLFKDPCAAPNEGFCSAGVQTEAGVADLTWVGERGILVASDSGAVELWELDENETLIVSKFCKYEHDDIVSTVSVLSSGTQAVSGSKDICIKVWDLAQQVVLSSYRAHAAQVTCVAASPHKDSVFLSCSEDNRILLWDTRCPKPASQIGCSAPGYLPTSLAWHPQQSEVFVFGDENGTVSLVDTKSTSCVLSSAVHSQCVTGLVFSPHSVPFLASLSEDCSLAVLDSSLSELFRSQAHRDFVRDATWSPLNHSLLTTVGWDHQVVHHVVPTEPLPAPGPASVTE
Protein arginine N-methyltransferase 5, sequence (O14744 whole entry, the tested form may be a part): as the sequence (O14744 whole entry) above

As a reminder, the IC50 is the concentration that gives 50% inhibition. As for `O=C(CCN1CCc2ccccc2C1)Nc1cccc(Br)c1`, the IC50 at PRMT5/MEP50 complex was found to be 18.1 µM.

As for `Cc1ccc(NC(=O)CCN2CCc3ccccc3C2)cc1`, the IC50 on PRMT5/MEP50 complex is more than 100 µM.

On to `Cc1cc([N+](=O)[O-])ccc1NC(=O)CCN1CCc2ccccc2C1`, for which the concentration for half-maximal inhibition (IC50) at PRMT5/MEP50 complex was more than 100 µM.

Take `Nc1ncnc2c1ncn2[C@@H]1O/C(=C\[C@@H](N)CC[C@H](N)C(=O)O)[C@@H](O)[C@H]1O`: in assay [1], the IC50 was 0.035 µM.

In the case of `O=C(CCN1CCc2ccccc2C1)Nc1cccc2ccccc12`, the IC50 on PRMT5/MEP50 complex was more than 100 µM.

With `COC(=O)c1ccccc1NC(=O)CCN1CCc2ccccc2C1`, the IC50 at PRMT5/MEP50 complex was found to be 31.6 µM.

As for `O=C(CCN1CCc2ccccc2C1)Nc1cccc(F)c1`, at PRMT5/MEP50 complex, the 50% inhibitory concentration (IC50) was determined as 45.9 µM.

As for `Cc1cccc(NC(=O)CCN2CCc3ccccc3C2)c1`, the IC50 on PRMT5/MEP50 complex is more than 100 µM.

As to `Nc1ncnc2c1ncn2[C@@H]1O[C@H](C[C@@H](N)CC[C@H](N)C(=O)O)[C@@H](O)[C@H]1O` [SINEFUNGIN], in assay [1], the concentration for half-maximal inhibition (IC50) was determined as 8.6 µM.

As for `CC(=O)c1cccc(NC(=O)CCN2CCc3ccccc3C2)c1`, the IC50 at PRMT5/MEP50 complex came to 51.9 µM.

Consider `O=C(CCN1CCc2ccccc2C1)Nc1cccc2ncccc12`, for which, on PRMT5/MEP50 complex, the IC50 is more than 100 µM.

Regarding `O=C(CCN1CCc2ccccc2C1)Nc1cccc(Cl)c1`, the IC50 at PRMT5/MEP50 complex is 42.1 µM.

For `N#Cc1ccccc1NC(=O)CCN1CCc2ccccc2C1`, the IC50 on PRMT5/MEP50 complex came to 25.6 µM.

With `O=C(CCN1CCc2ccccc2C1)Nc1nccc(C(F)(F)F)n1`, the IC50 at PRMT5/MEP50 complex is 69.9 µM.
